Results from ChEMBL document CHEMBL3593174, “Amantelides A and B, Polyhydroxylated Macrolides with Differential Broad-Spectrum Cytotoxicity from a Guamanian Marine Cyanobacterium” (J Nat Prod, 2015).
Values after ≈ are worked out from the molar mass of the structure shown.

What was measured:
HeLa [1] = experiment: Cytotoxicity against human HeLa cells after 48 hrs by MTT assay; assay type: functional, cell-based
Procedure, shortened: (§1)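 HeLa (3000) or HT29 (12 500 cells/well) grown in DMEM with 10% FBS, 5% CO2, 37 °C; treated with graded concentrations 24 h after seeding, DMSO solvent control, then incubated 48 h before MTT viability read-out; IC50 fitted from duplicate experiments.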

HT-29 [2] = experiment: Cytotoxicity against human HT-29 cells after 48 hrs by MTT assay; assay type: functional, cell-based; details: HT-29, 48 h; procedure, shortened: as §1
Fusarium sp. [3] = experiment: Antifungal activity against Fusarium sp. assessed as growth inhibition at 62.5 ug/ml; assay type: functional; details: read-out: GI
Procedure, shortened: (§2)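 Fungus (Lindra thalassiae, Dendryphiella salina or Fusarium sp.) exposed to sample dissolved in MeOH, serially diluted, added to molten YPM P/S agar; MeOH-only solvent controls plus media-only wells; triplicate wells; 1 mm2 plug of culture transferred per well, 26 °C. Scored when media controls fully covered by hyphae: hyphae-containing squares counted through window screen; % inhibition versus solvent control.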

[4] = Antifungal activity against Dendryphiella salina assessed as growth inhibition at 62.5 ug/ml; assay type: functional; details: Paradendryphiella salina; procedure, shortened: as §2
Fusarium sp. [5] = experiment: Antifungal activity against Fusarium sp. assessed as growth inhibition at 6.25 ug/ml; assay type: functional; details: read-out: GI; procedure, shortened: as §2
[6] = Antifungal activity against Dendryphiella salina assessed as growth inhibition at 6.25 ug/ml; assay type: functional; details: Paradendryphiella salina; procedure, shortened: as §2
Pseudomonas aeruginosa = experiment: Antimicrobial activity against Pseudomonas aeruginosa ATCC 27853 after 24 hrs by broth microdilution method; assay type: functional; details: ATCC 27853, 24 h
Procedure, shortened: (§3)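 Broth microdilution in Mueller–Hinton broth; colony grown 6–8 h at 37 °C, adjusted to 0.5 McFarland then diluted 100-fold as inoculum. Treated 24 h at 37 °C, 150 rpm; 0.02% v/v resazurin added, fluorescence read at ex 530/em 590 nm. Oxacillin (S. aureus) or nalidixic acid (P. aeruginosa) positive controls, MHB-only sterility control; % inhibition relative to solvent control.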

Lindra thalassiae [7] = experiment: Antifungal activity against Lindra thalassiae assessed as growth inhibition at 6.25 ug/ml; assay type: functional; details: Lindriella thalassiae; read-out: GI; procedure, shortened: as §2
Staphylococcus aureus = experiment: Antimicrobial activity against Staphylococcus aureus ATCC 6538 after 24 hrs by broth microdilution method; assay type: functional; details: ATCC 6538, 24 h; procedure, shortened: as §3
Lindra thalassiae [8] = experiment: Antifungal activity against Lindra thalassiae assessed as growth inhibition at 62.5 ug/ml; assay type: functional; details: Lindriella thalassiae; read-out: GI; procedure, shortened: as §2
HeLa [9] = experiment: Cytotoxicity against human HeLa cells after 1 to 48 hrs by MTT assay; assay type: functional, cell-based
Procedure, shortened: (§4)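 HeLa and HT29 cultured in DMEM with 10% FBS at 37 °C, 5% CO2, exposed to graded concentrations for 1, 3, 6, 12, 24 or 48 h; MTT viability read-out, IC50 at each time point.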

HT-29 [10] = experiment: Cytotoxicity against human HT-29 cells after 1 to 48 hrs by MTT assay; assay type: functional, cell-based; procedure, shortened: as §4
Fusarium sp. [11] = experiment: Antifungal activity against Fusarium sp. assessed as growth inhibition at 625 ug/ml; assay type: functional; details: read-out: GI; procedure, shortened: as §2
Lindra thalassiae [12] = experiment: Antifungal activity against Lindra thalassiae assessed as growth inhibition at 625 ug/ml; assay type: functional; details: Lindriella thalassiae; read-out: GI; procedure, shortened: as §2
[13] = Antifungal activity against Dendryphiella salina assessed as growth inhibition at 625 ug/ml; assay type: functional; details: Paradendryphiella salina; procedure, shortened: as §2

SMILES | IC50 (HeLa [1]) [µM] | IC50 (HT-29 [2]) [µM] | inhibition of growth at 62.5 µg/mL (Fusarium sp. [3]) [%] | growth inhibition (GI) [4] [%] | inhibition of growth at 6.25 µg/mL (Fusarium sp. [5]) [%] | growth inhibition (GI) [6] [%] | MIC (Pseudomonas aeruginosa) [µM] | inhibition of growth at 6.25 µg/mL (Lindra thalassiae [7]) [%] | MIC (Staphylococcus aureus) [µM] | inhibition of growth at 62.5 µg/mL (Lindra thalassiae [8]) [%] | IC50 (HeLa [9]) [µM] | IC50 (HT-29 [10]) [µM] | inhibition of growth at 625 µg/mL (Fusarium sp. [11]) [%] | inhibition of growth at 625 µg/mL (Lindra thalassiae [12]) [%] | growth inhibition (GI) [13] [%]
CC(=O)OC1CCCC(O)CCCC(O)CCCC(O)CCCC(O)CCCC(O)CCC[C@@H](O)C[C@@H](O)CCC/C(C)=C\C(=O)OC(C(C)(C)C)CC(O)CCC1 (some centres undefined) | 9.9 | 12 |  |  |  |  |  |  |  |  |  |  |  |  | 
C[C@@H]1[C@H](O)[C@@H](C)/C=C/C=C/C=C/C=C/C=C/C=C/C=C/[C@H](O[C@@H]2O[C@H](C)[C@@H](O)[C@H](N)[C@@H]2O)C[C@@H]2O[C@](O)(C[C@@H](O)C[C@@H](O)[C@H](O)CC[C@@H](O)C[C@@H](O)CC(=O)O[C@H]1C)C[C@H](O)[C@H]2C(=O)O [AMPHOTERICIN B] | 10 | 10 | 6 | 100 | 12 | 100 | > 100 | 0 | > 100 | 21 |  |  |  |  | 
CC(=O)OC1CCCC(OC(C)=O)CCCC(OC(C)=O)CCCC(OC(C)=O)CCC[C@@H](OC(C)=O)C[C@@H](OC(C)=O)CCC/C(C)=C\C(=O)OC(C(C)(C)C)CC(OC(C)=O)CCCC(OC(C)=O)CCCC(OC(C)=O)CCC1 (some centres undefined) | 18 | 58 |  |  |  |  |  |  |  |  |  |  |  |  | 
C/C1=C/C(=O)OC(C(C)(C)C)CC(O)CCCC(O)CCCC(O)CCCC(O)CCCC(O)CCCC(O)CCCC(O)CCC[C@@H](O)C[C@@H](O)CCC1 (some centres undefined) | 0.87 | 0.87 | 100 | 60 | 35 | 0 | 32 (≈ 25.3 µg/mL) | 40 | 32 (≈ 25.3 µg/mL) | 100 | 0.87 | 0.87 | 100 | 100 | 100
